Assay outcomes from PubChem.
Lipid droplet: modulators of hepatic lipid droplet formation. AID 1656. inhibition, % at 6.5 µM. actives 0.4% (n = 240,000). AML12 mouse hepatocytes, oleate lipid droplets, BODIPY imaging;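 active = lipid droplet intensity inhibited by at least 50%, with more than 500 cells counted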
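System: AML12 hepatocytes (mouse). Probe or stimulus: oleic acid at 100 µM to induce lipid droplet formation. Times: overnight treatment with compound plus oleate. Detection: Image-based BODIPY and DAPI two-channel analysis. Evaluation: percent inhibition of filter-corrected integrated lipid droplet intensity per well.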
NTR1 agonist: activates human neurotensin receptor 1 | NTR1-U2OS beta-arrestin-GFP spot imaging, agonist mode | P30989 | actives 0.17% (n = 330,000) | activation, % at 20 µM;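 active = activation at or above 40% of the spot to cytoplasm intensity ratio, with at least 20 cells analyzed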
PREPL inh: human PREPL enzyme inhibition. Q4J6C6. actives 0.68% (n = 320,000). inhibition, % at 5.96 µM. recombinant PREPL, fluorescence polarization activity-based probe; in the data active = inhibition above about 43%
MC4R antagonist: blocks human MC4R cAMP signaling. actives 0.48% (n = 360,000). MC4R-expressing cells, MTII-stimulated cAMP, LANCE TR-FRET. AID 540295. P32245. inhibition, % at 6.5 µM;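 active = inhibition above its plate's cutoff, the mean of tested wells on that plate plus 3 SD, cut at about 29% in these data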
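Assay system: U2OS-MC4R stable cell line; Also added: Melanotan II; Technique: Eu-cAMP/anti-cAMP TR-FRET, emission 671 nm; Times: 30-min compound, 1-h challenge, 1-h detection, room temperature.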
MC4R ag barr: agonists of human melanocortin 4 receptor (MC4R) beta-arrestin. P32245. U2OS MC4R beta-arrestin complementation, luminescence; percent of melanotan II response, DMSO zero. activation, % at 8.9 µM. actives 0.98% (n = 360,000);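 active = activation above a per-plate cutoff, the mean activation of sample wells on that plate plus 3 SD, cut at about 8% in these data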
HTR2A ag: activates the mouse 5-HT2A serotonin receptor. CHO-K1 mHTR2A beta-arrestin complementation, luminescence; percent of 30 µM serotonin response. actives 0.66% (n = 360,000). AID 624169. activation, % at 7.6 µM. P35363;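 active = activation above a run cutoff, the mean activation of all tested compounds plus 3 SD, cut at about 14% in these data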
Target sequence (P35363 whole entry, looked up): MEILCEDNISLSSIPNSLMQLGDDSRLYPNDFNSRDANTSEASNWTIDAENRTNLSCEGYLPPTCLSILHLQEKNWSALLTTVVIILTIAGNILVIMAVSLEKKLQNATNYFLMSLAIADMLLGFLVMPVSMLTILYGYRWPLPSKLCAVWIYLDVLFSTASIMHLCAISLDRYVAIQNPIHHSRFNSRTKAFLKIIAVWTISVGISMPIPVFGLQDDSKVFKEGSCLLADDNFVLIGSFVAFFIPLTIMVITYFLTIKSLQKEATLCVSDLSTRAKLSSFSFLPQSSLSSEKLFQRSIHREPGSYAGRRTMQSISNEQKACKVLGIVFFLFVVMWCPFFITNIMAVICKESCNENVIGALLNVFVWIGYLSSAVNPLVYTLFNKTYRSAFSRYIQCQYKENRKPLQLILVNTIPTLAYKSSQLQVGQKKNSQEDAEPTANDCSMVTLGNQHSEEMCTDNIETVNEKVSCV
MOR ag counter: activates human mu opioid receptor in HTR2A counterscreen. actives 5.3% (n = 2,300). U2OS OPRM1 beta-arrestin PathHunter, luminescence; DMSO 0%, DAMGO 9.3 µM 100%. AID 624380. activation, % at 9.3 µM. shares compounds with HTR2A ag;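 active = mean activation above the mean of DMSO-only wells plus 3 SD, cut at about 0.5% in these data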
m5-HT2A ag conf: mouse HTR2A agonism confirmed. actives 19% (n = 2,300). activation, % at 7.6 µM. AID 624381. CHO-K1 PathHunter beta-arrestin recruitment, luminescence; DMSO 0%, 30 µM serotonin 100%. shares compounds with HTR2A ag;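 active = mean activation across triplicates above the hit threshold derived in the original primary screen, cut at about 15% in these data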
Each line names hits and unclear results; the compound was inactive in the other large screens (follow-up assays come after a bar, where shown). Hits are enriched below; roughly 2.7% of the tested compounds scored in any of these assays.

O=C(O)CCC(=O)N1CCc2cc(S(=O)(=O)N3CCN(c4ccc(F)cc4)CC3)ccc21	HTR2A ag 15 (no result: Lipid droplet) | MOR ag counter inactive | m5-HT2A ag conf inactive
CC(=O)Nc1ccc(SC[C@H](CC(C)C)N2CCN(CCc3ccccc3)CCC2=O)cc1	HTR2A ag 19 | MOR ag counter inactive | m5-HT2A ag conf 17
Cc1ccc2c(c1C)OC(=O)CC2(C)C	none
COc1ccccc1OCc1ccc(C(=O)N2CCN(C(=O)c3ccco3)CC2)cc1	none (no result: Lipid droplet)
COc1ccc(Br)cc1CNC(=O)Cn1nc(C)n2cccc2c1=O	none
CN(Cc1ccco1)S(=O)(=O)c1nnc(NC(=O)c2ccccc2Cl)s1	HTR2A ag 18 | MOR ag counter inactive | m5-HT2A ag conf inactive
C[C@H](CO)N1C[C@H](C)[C@@H](CN(C)C(=O)Nc2ccc3c(c2)OCO3)Oc2ccc(NS(=O)(=O)c3ccccc3)cc2C1=O	HTR2A ag 15 (no result: Lipid droplet) | MOR ag counter inactive | m5-HT2A ag conf inactive
Cc1ccccc1N1CCN(C2=NC(=O)/C(=C/c3cn[nH]c3-c3ccccc3)S2)CC1	none
Cc1ccc(C(O)c2ncc(-c3ccccc3C)[nH]2)cc1F (stereo unspecified)	none (no result: Lipid droplet, NTR1 agonist, PREPL inh)
CC(=O)O[C@H]1CC[C@@]2(C)C(CCC3C2CC[C@]2(C)OC(=O)CCC32)C1 (stereo partly specified)	none
CCN(c1ccccc1)S(=O)(=O)c1cc2c(cc1C)NC(=O)CO2	none
CCOC(=O)C(=CNc1ccc2c(c1)CCN2C(C)=O)C(=O)OCC	HTR2A ag 19 | MOR ag counter inactive | m5-HT2A ag conf inactive
COc1ccc(-n2c(SCC(=O)Nc3cc(C)on3)nc3c(c2=O)SCC3)cc1OC	HTR2A ag 23 | MOR ag counter inactive | m5-HT2A ag conf inactive
CCOC(=O)/C=C(\C)N1N=C(c2ccccc2)CC1c1ccccc1 (stereo unspecified)	HTR2A ag 20 | MOR ag counter inactive | m5-HT2A ag conf inactive
CCOC(=O)c1nn(-c2ccccc2)c2nc(-c3ccc(OC)cc3)c(C#N)c(=O)n12	HTR2A ag 19 | MOR ag counter 0.6 | m5-HT2A ag conf inactive
COC(=O)c1ccc2nc(-c3ccco3)c(Cc3ccccc3C(F)(F)F)n2c1	none (no result: Lipid droplet, NTR1 agonist, PREPL inh, MC4R antagonist, MC4R ag barr)
N#Cc1c(-c2ccccc2)cc(C2CC2)nc1SCC(=O)O	none
Cc1[nH]c(=O)nc(SCc2ccc(Cl)c(Cl)c2)c1C#N	HTR2A ag 14.6 | MOR ag counter 0.8 | m5-HT2A ag conf inactive
CC1(C)C(C=C(Cl)Cl)C1C(=O)N1CCN(Cc2ccccc2)CC1 (stereo unspecified)	HTR2A ag 20 | MOR ag counter inactive | m5-HT2A ag conf 76
O=C(c1cc(F)c(F)cc1Cl)N1CCN(CCc2ccccc2)CC1	none
CSc1ccc(N2CCN(CCCNC(=O)Nc3ccccc3F)CC2)cc1	HTR2A ag 17 | MOR ag counter inactive | m5-HT2A ag conf 39
CCCCc1c(Cc2ccccc2)ncn1CCc1ccccc1OC	none (no result: Lipid droplet, NTR1 agonist, PREPL inh, MC4R antagonist, MC4R ag barr)
Cc1ccc2cc(CCNC(=O)C(C)C)c(=O)[nH]c2c1C	HTR2A ag 16 | MOR ag counter inactive | m5-HT2A ag conf inactive
CCCC/C(O)=C1\C(=O)CCCC1=NCCc1c(C)[nH]c2ccc(OC)cc12	none
CC(C)(C)Nc1nc2ccc([N+](=O)[O-])cc2o1	HTR2A ag 15 | MOR ag counter inactive | m5-HT2A ag conf inactive
CS(=O)(=O)Oc1ccc2c(c1)O/C(=C\c1cccnc1)C2=O	none
N=c1sccn1CC(=O)Nc1cccc2ccccc12	HTR2A ag 20 | MOR ag counter inactive | m5-HT2A ag conf inactive
COc1coc(/C=C/C(=O)O)cc1=O	HTR2A ag 22.0 (no result: Lipid droplet) | MOR ag counter inactive | m5-HT2A ag conf inactive
O=C(COc1ccccc1)Nc1ccccc1F	none
CC(C)C(c1nnnn1Cc1ccc(F)cc1)N1CCN(c2ccc(O)cc2)CC1 (stereo unspecified)	none
O=C(c1ccccc1)N1CCN(Cc2ccc3c(c2)OCO3)CC1	none
COc1cccc(NC(=O)c2ccc(CN3CCN(c4ccccc4)CC3)cc2)c1	HTR2A ag 33 (no result: Lipid droplet) | MOR ag counter inactive | m5-HT2A ag conf 60
COC(=O)c1cc(=O)nc(NN=Cc2ccc(OC)cc2)s1	HTR2A ag 16.8 (no result: Lipid droplet, NTR1 agonist, PREPL inh, MC4R antagonist, MC4R ag barr) | MOR ag counter inactive | m5-HT2A ag conf inactive
Cc1cccc(C)c1OCC(O)CN1CCN(c2ccccc2)CC1 (stereo unspecified)	HTR2A ag 15 | MOR ag counter inactive | m5-HT2A ag conf 61
COc1ccc(Cl)cc1NC(=O)COC(=O)CCNS(=O)(=O)c1cccs1	none (no result: Lipid droplet, PREPL inh)
O=C(Cc1cccs1)NNC(=S)NCc1ccco1	HTR2A ag 15 | MOR ag counter inactive | m5-HT2A ag conf inactive
COc1cccc(S(=O)(=O)N(C)C[C@@H]2OCc3cn(nn3)CCCC(=O)N([C@H](C)CO)C[C@H]2C)c1	none (no result: Lipid droplet, NTR1 agonist, PREPL inh)
COc1cccc(-n2c(-c3ccccc3)c[nH]c2=S)c1	HTR2A ag 22 | MOR ag counter 0.5 | m5-HT2A ag conf inactive
CCOC(=O)c1ccccc1Nc1cn(C(C)=O)c2ccccc12	none
O=C(NCc1ccc(F)cc1)c1cc(C2CCCCN2C(=O)c2ccc(Cl)cc2)on1 (stereo unspecified)	HTR2A ag 15 (no result: Lipid droplet, NTR1 agonist, PREPL inh) | MOR ag counter inactive | m5-HT2A ag conf inactive
CC(C)(C)NC(=O)C(c1ccncc1)n1c(=O)c(-c2cc3ccccc3[nH]2)nc2ccccc21 (stereo unspecified)	none (no result: Lipid droplet, NTR1 agonist, PREPL inh, MC4R antagonist, MC4R ag barr)
C=CC[N+]1(CC(=O)NCc2ccc(NC(C)=O)cc2)CCOCC1	none
CCC(c1nnnn1-c1c(C)cccc1C)N1CCN(C/C=C/c2ccccc2)CC1 (stereo unspecified)	HTR2A ag 27 (no result: Lipid droplet, NTR1 agonist, PREPL inh, MC4R antagonist, MC4R ag barr) | MOR ag counter inactive | m5-HT2A ag conf 78
Cc1ccc[n+](/C(=C\C(=C=[N-])C#N)C(=O)c2ccc(Cl)cc2)c1	HTR2A ag 17 | MOR ag counter inactive | m5-HT2A ag conf inactive
Cc1cc(NC(=O)/C(C#N)=C/c2ccc(-c3cccc(C(F)(F)F)c3)o2)n(-c2ccccc2)n1	none
Cc1ccc(S(=O)(=O)NC(=O)N(CCC#N)Cc2ccccc2)cc1	none
Cc1cccc2nc(CSc3ccccc3N)cn12	none (no result: Lipid droplet)
CCOc1ccc(N2C(=O)CC(N(CCc3ccc(OC)cc3)C(=O)/C=C/C(=O)O)C2=O)cc1 (stereo unspecified)	HTR2A ag 16.8 | MOR ag counter inactive | m5-HT2A ag conf inactive
COc1ccc(/C=N/NC(=O)c2nc(Cl)c(Cl)c(N)c2Cl)cc1COc1ccccc1F	none (no result: Lipid droplet)
